According to ChEMBL document CHEMBL3779892, “Increasing the binding affinity of VEGFR-2 inhibitors by extending their hydrophobic interaction with the active site: Design, synthesis and biological evaluation of 1-substituted-4-(4-methoxybenzyl)phthalazine derivatives” (Eur J Med Chem, 2016):

Experiments:
Format in all cases: functional
[1] = Growth inhibition of human BT549 cells at 10 uM after 48 hrs by sulforhodamine B assay; conditions: BT-549, 48 h, read-out: GI
Method in brief: (§1)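 Run at NCI on the 60-line panel. Cells grown in RPMI 1640 with 5% FBS and 2 mM L-glutamine, plated at 5000–40,000 cells/well by doubling time, and held 24 h at 37 °C before dosing. Drug (DMSO stock) given at a single final 10 µM in triplicate wells for 48 h. Adherent cells fixed with cold TCA (10% final), suspension cells with 16% TCA. SRB stain read at 515 nm. Percent growth from Tz, C and Ti.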

T47D = test: Growth inhibition of human T47D cells at 10 uM after 48 hrs by sulforhodamine B assay; conditions: read-out: GI
Method in brief: (§2)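 NCI-60 panel, adherent cells grown in RPMI 1640 with 5% FBS and 2 mM L-glutamine, plated at 5000–40,000 cells/well and preincubated 24 h at 37 °C, 5% CO2. 10 µM final compound from DMSO stock, triplicate wells, 48 h. Fixed with cold TCA (10% final, 60 min, 4 °C) and stained with 0.4% SRB. Absorbance read at 515 nm; growth calculated against time-zero and control wells.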

MDA-MB-231 = test: Growth inhibition of human MDA-MB-231 cells at 10 uM after 48 hrs by sulforhodamine B assay; conditions: MDA-MB-231, 48 h, read-out: GI; method in brief: as §1
CCRF-CEM = test: Growth inhibition of human CCRF-CEM cells at 10 uM after 48 hrs by sulforhodamine B assay; conditions: read-out: GI; method in brief: as §1
K562 = test: Growth inhibition of human K562 cells at 10 uM after 48 hrs by sulforhodamine B assay; conditions: K562, 48 h, read-out: GI; method in brief: as §1
A549 = test: Growth inhibition of human A549 cells at 10 uM after 48 hrs by sulforhodamine B assay; conditions: A549, 48 h, read-out: GI; method in brief: as §1
[2] = Growth inhibition of human HOP62 cells at 10 uM after 48 hrs by sulforhodamine B assay; conditions: HOP-62, 48 h, read-out: GI; method in brief: as §1
[3] = Growth inhibition of human HOP92 cells at 10 uM after 48 hrs by sulforhodamine B assay; conditions: HOP-92, 48 h, read-out: GI; method in brief: as §1
NCI-H226 = test: Growth inhibition of human NCI-H226 cells at 10 uM after 48 hrs by sulforhodamine B assay; conditions: NCI-H226, 48 h, read-out: GI; method in brief: as §1
NCI-H23 = test: Growth inhibition of human NCI-H23 cells at 10 uM after 48 hrs by sulforhodamine B assay; conditions: NCI-H23, 48 h, read-out: GI; method in brief: as §1
NCI-H322M = test: Growth inhibition of human NCI-H322M cells at 10 uM after 48 hrs by sulforhodamine B assay; conditions: read-out: GI; method in brief: as §1
NCI-H460 = test: Growth inhibition of human NCI-H460 cells at 10 uM after 48 hrs by sulforhodamine B assay; conditions: NCI-H460, 48 h, read-out: GI; method in brief: as §1
NCI-H522 = test: Growth inhibition of human NCI-H522 cells at 10 uM after 48 hrs by sulforhodamine B assay; conditions: NCI-H522, 48 h, read-out: GI; method in brief: as §1
[4] = Growth inhibition of human COLO205 cells at 10 uM after 48 hrs by sulforhodamine B assay; conditions: COLO 205, 48 h, read-out: GI; method in brief: as §1
[5] = Growth inhibition of human HCT15 cells at 10 uM after 48 hrs by sulforhodamine B assay; conditions: HCT-15, 48 h, read-out: GI; method in brief: as §1
HT-29 = test: Growth inhibition of human HT-29 cells at 10 uM after 48 hrs by sulforhodamine B assay; conditions: HT-29, 48 h, read-out: GI; method in brief: as §1
[6] = Growth inhibition of human SF268 cells at 10 uM after 48 hrs by sulforhodamine B assay; conditions: SF-268, 48 h, read-out: GI; method in brief: as §1
[7] = Growth inhibition of human SF295 cells at 10 uM after 48 hrs by sulforhodamine B assay; conditions: SF-295, 48 h, read-out: GI; method in brief: as §1
[8] = Growth inhibition of human SF539 cells at 10 uM after 48 hrs by sulforhodamine B assay; conditions: SF-539, 48 h, read-out: GI; method in brief: as §1
[9] = Growth inhibition of human SNB19 cells at 10 uM after 48 hrs by sulforhodamine B assay; conditions: SNB-19, 48 h, read-out: GI; method in brief: as §1
U-251 = test: Growth inhibition of human U251 cells at 10 uM after 48 hrs by sulforhodamine B assay; conditions: U-251, 48 h, read-out: GI; method in brief: as §2
[10] = Growth inhibition of human LOXIMVI cells at 10 uM after 48 hrs by sulforhodamine B assay; conditions: LOX IMVI, read-out: GI; method in brief: as §1
Malme-3M = test: Growth inhibition of human MALME-3M cells at 10 uM after 48 hrs by sulforhodamine B assay; conditions: read-out: GI; method in brief: as §1
M14 = test: Growth inhibition of human M14 cells at 10 uM after 48 hrs by sulforhodamine B assay; conditions: M14, 48 h, read-out: GI; method in brief: as §1
SK-MEL-28 = test: Growth inhibition of human SK-MEL-28 cells at 10 uM after 48 hrs by sulforhodamine B assay; conditions: SK-MEL-28, 48 h, read-out: GI; method in brief: as §1
[11] = Growth inhibition of human UACC62 cells at 10 uM after 48 hrs by sulforhodamine B assay; conditions: UACC-62, 48 h, read-out: GI; method in brief: as §2
[12] = Growth inhibition of human IGROV1 cells at 10 uM after 48 hrs by sulforhodamine B assay; conditions: IGROV-1, 48 h, read-out: GI; method in brief: as §1
[13] = Growth inhibition of human OVCAR4 cells at 10 uM after 48 hrs by sulforhodamine B assay; conditions: OVCAR-4, 48 h, read-out: GI; method in brief: as §1
[14] = Growth inhibition of human OVCAR5 cells at 10 uM after 48 hrs by sulforhodamine B assay; conditions: OVCAR-5, 48 h, read-out: GI; method in brief: as §1
[15] = Growth inhibition of human OVCAR8 cells at 10 uM after 48 hrs by sulforhodamine B assay; conditions: OVCAR-8, 48 h, read-out: GI; method in brief: as §1
[16] = Growth inhibition of human NCI-ADR-RES cells at 10 uM after 48 hrs by sulforhodamine B assay; conditions: read-out: GI; method in brief: as §1
[17] = Growth inhibition of human SKOV3 cells at 10 uM after 48 hrs by sulforhodamine B assay; conditions: SK-OV-3, 48 h, read-out: GI; method in brief: as §1
ACHN = test: Growth inhibition of human ACHN cells at 10 uM after 48 hrs by sulforhodamine B assay; conditions: read-out: GI; method in brief: as §1
[18] = Growth inhibition of human Caki1 cells at 10 uM after 48 hrs by sulforhodamine B assay; conditions: CAKI-1, 48 h, read-out: GI; method in brief: as §1
[19] = Growth inhibition of human RXF393 cells at 10 uM after 48 hrs by sulforhodamine B assay; conditions: RXF 393, 48 h, read-out: GI; method in brief: as §1
[20] = Growth inhibition of human UO31 cells at 10 uM after 48 hrs by sulforhodamine B assay; conditions: UO-31, 48 h, read-out: GI; method in brief: as §2
MCF7 = test: Growth inhibition of human MCF7 cells at 10 uM after 48 hrs by sulforhodamine B assay; conditions: MCF7, 48 h, read-out: GI; method in brief: as §1

Compound | inhibition of growth at 10 µM [1] [%] | inhibition of growth at 10 µM (T47D) [%] | inhibition of growth at 10 µM (MDA-MB-231) [%] | inhibition of growth at 10 µM (CCRF-CEM) [%] | inhibition of growth at 10 µM (K562) [%] | inhibition of growth at 10 µM (A549) [%] | inhibition of growth at 10 µM [2] [%] | inhibition of growth at 10 µM [3] [%] | inhibition of growth at 10 µM (NCI-H226) [%] | inhibition of growth at 10 µM (NCI-H23) [%] | inhibition of growth at 10 µM (NCI-H322M) [%] | inhibition of growth at 10 µM (NCI-H460) [%] | inhibition of growth at 10 µM (NCI-H522) [%] | inhibition of growth at 10 µM [4] [%] | inhibition of growth at 10 µM [5] [%] | inhibition of growth at 10 µM (HT-29) [%] | inhibition of growth at 10 µM [6] [%] | inhibition of growth at 10 µM [7] [%] | inhibition of growth at 10 µM [8] [%] | inhibition of growth at 10 µM [9] [%] | other results
COc1ccc(Cc2nnc(Nc3cccc(OC)c3)c3ccccc23)cc1 | < 30 | 30 | 37 | < 30 | < 30 | < 30 | 35 | 53 | 37 | < 30 | < 30 | < 30 | 63 | < 30 | < 30 | < 30 | < 30 | < 30 | < 30 | 30 | inhibition of growth at 10 µM (U-251): < 30%; inhibition of growth at 10 µM [10]: < 30%; inhibition of growth at 10 µM (Malme-3M): < 30%; inhibition of growth at 10 µM (M14): < 30%; inhibition of growth at 10 µM (SK-MEL-28): < 30%; inhibition of growth at 10 µM [11]: < 30%; inhibition of growth at 10 µM [12]: 33%; inhibition of growth at 10 µM [13]: < 30%; inhibition of growth at 10 µM [14]: < 30%; inhibition of growth at 10 µM [15]: < 30%; inhibition of growth at 10 µM [16]: 30%; inhibition of growth at 10 µM [17]: < 30%; inhibition of growth at 10 µM (ACHN): < 30%; inhibition of growth at 10 µM [18]: < 30%; inhibition of growth at 10 µM [19]: 32%; inhibition of growth at 10 µM [20]: 57%; inhibition of growth at 10 µM (MCF7): < 30%
COc1ccc(Cc2nnc(Nc3ccc(Cl)c(C(F)(F)F)c3)c3ccccc23)cc1 | < 30 | 59 | 40 | 52 | 60 | 62 | < 30 | 58 | 43 | 40 | 37 | 74 | 49 | < 30 | 58 | 48 | < 30 | 49 | 42 | 43 | inhibition of growth at 10 µM (U-251): 59%; inhibition of growth at 10 µM [10]: < 30%; inhibition of growth at 10 µM (Malme-3M): < 30%; inhibition of growth at 10 µM (M14): 48%; inhibition of growth at 10 µM (SK-MEL-28): < 30%; inhibition of growth at 10 µM [11]: 41%; inhibition of growth at 10 µM [12]: 32%; inhibition of growth at 10 µM [13]: 45%; inhibition of growth at 10 µM [14]: 33%; inhibition of growth at 10 µM [15]: 40%; inhibition of growth at 10 µM [16]: 50%; inhibition of growth at 10 µM [17]: < 30%; inhibition of growth at 10 µM (ACHN): 45%; inhibition of growth at 10 µM [18]: 35%; inhibition of growth at 10 µM [19]: 33%; inhibition of growth at 10 µM [20]: 63%; inhibition of growth at 10 µM (MCF7): 48%
COc1ccc(Cc2nnc(Nc3ccc(OC)cc3)c3ccccc23)cc1 | < 30 | 46 | 36 | < 30 | < 30 | < 30 | < 30 | 55 | < 30 | < 30 | < 30 | < 30 | < 30 | < 30 | < 30 | < 30 | < 30 | 30 | < 30 | < 30 | inhibition of growth at 10 µM (U-251): < 30%; inhibition of growth at 10 µM [10]: < 30%; inhibition of growth at 10 µM (Malme-3M): < 30%; inhibition of growth at 10 µM (M14): < 30%; inhibition of growth at 10 µM (SK-MEL-28): < 30%; inhibition of growth at 10 µM [11]: 34%; inhibition of growth at 10 µM [12]: < 30%; inhibition of growth at 10 µM [13]: < 30%; inhibition of growth at 10 µM [14]: < 30%; inhibition of growth at 10 µM [15]: < 30%; inhibition of growth at 10 µM [16]: < 30%; inhibition of growth at 10 µM [17]: < 30%; inhibition of growth at 10 µM (ACHN): < 30%; inhibition of growth at 10 µM [18]: < 30%; inhibition of growth at 10 µM [19]: < 30%; inhibition of growth at 10 µM [20]: 43%; inhibition of growth at 10 µM (MCF7): 38%
COc1ccc(Cc2nnc(Nc3ccc(Cl)cc3)c3ccccc23)cc1 | < 30 | 44 | 36 | 46 | 48 | 40 | 40 | 76 | 34 | 39 | 45 | 45 | 38 | < 30 | 33 | 50 | < 30 | 50 | 46 | 38 | inhibition of growth at 10 µM (U-251): 38%; inhibition of growth at 10 µM [10]: 58%; inhibition of growth at 10 µM (Malme-3M): < 30%; inhibition of growth at 10 µM (M14): 47%; inhibition of growth at 10 µM (SK-MEL-28): < 30%; inhibition of growth at 10 µM [11]: 60%; inhibition of growth at 10 µM [12]: 36%; inhibition of growth at 10 µM [13]: 33%; inhibition of growth at 10 µM [14]: < 30%; inhibition of growth at 10 µM [15]: 35%; inhibition of growth at 10 µM [16]: 48%; inhibition of growth at 10 µM [17]: < 30%; inhibition of growth at 10 µM (ACHN): 47%; inhibition of growth at 10 µM [18]: 37%; inhibition of growth at 10 µM [19]: 32%; inhibition of growth at 10 µM [20]: 68%; inhibition of growth at 10 µM (MCF7): 36%
